Screening results deposited in PubChem BioAssay by several laboratories.
PHOSPHO1 block: PubChem AID 1565 | Phosphoethanolamine/phosphocholine phosphatase (Homo sapiens), Q8TCT1 | recombinant PHOSPHO1, absorbance phosphatase assay | inhibition, % at 13.3 µM | 1.1% of 290,000 active; in the data active = inhibition above about 60%
KCNQ1 inh: inhibitors of human KCNQ1 channel, primary screen, cell-based, thallium flux, high-throughput | 1.3% of 310,000 active | B-score at 10 µM | Potassium voltage-gated channel subfamily KQT member 1 (Homo sapiens), P51787 | AID 2642, 2010 | CHO-K1 KCNQ1, FluxOR thallium flux fluorescence; hits give high values;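 active = compounds whose thallium flux B-score, printed positive for inhibition, exceeds three library SD while starting fluorescence stays within three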;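 also: channel opened by potassium depolarization with thallium stimulus after 20 min compound exposure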
Target sequence (P51787 whole entry, looked up): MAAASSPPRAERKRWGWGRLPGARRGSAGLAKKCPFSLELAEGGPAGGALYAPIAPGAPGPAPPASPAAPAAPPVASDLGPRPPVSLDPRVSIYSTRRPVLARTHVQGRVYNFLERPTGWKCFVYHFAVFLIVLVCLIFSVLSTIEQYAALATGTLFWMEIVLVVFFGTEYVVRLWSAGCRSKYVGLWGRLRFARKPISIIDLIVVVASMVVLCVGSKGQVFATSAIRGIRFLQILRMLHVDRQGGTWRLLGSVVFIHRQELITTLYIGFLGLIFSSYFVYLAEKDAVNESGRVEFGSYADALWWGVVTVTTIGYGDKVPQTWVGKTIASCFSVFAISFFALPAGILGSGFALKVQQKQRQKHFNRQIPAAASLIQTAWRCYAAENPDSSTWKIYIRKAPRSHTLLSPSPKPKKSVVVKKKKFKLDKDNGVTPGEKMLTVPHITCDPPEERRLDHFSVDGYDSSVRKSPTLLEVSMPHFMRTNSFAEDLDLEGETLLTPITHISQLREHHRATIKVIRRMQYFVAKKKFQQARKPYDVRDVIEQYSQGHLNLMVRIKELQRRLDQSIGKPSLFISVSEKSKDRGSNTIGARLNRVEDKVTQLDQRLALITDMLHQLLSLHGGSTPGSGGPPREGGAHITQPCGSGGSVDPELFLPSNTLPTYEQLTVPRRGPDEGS
KCNK3 block: human KCNK3 channel inhibitors, primary screen, CHO cells, FluxOR thallium flux, B-score; FluxOR fluorescence; hits give low values; 0.84% of 340,000 active; AID 602410, 2012; B-score at 10 µM;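 active = B-score under library mean minus 4 SD, starting fluorescence ratio at most library mean plus 5 SD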;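 also: more negative B-score means stronger inhibition of thallium flux through KCNK3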
KCNK9 block: KCNK9 potassium channel inhibitors, primary screen, HEK293 cells, thallium flux; Potassium channel subfamily K member 9 (Homo sapiens), Q9NPC2; FluxOR thallium flux fluorescence; hits give low values; B-score at 10 µM; 1.2% of 310,000 active;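 active = ratio B-score over 3 SD below the library mean, with starting fluorescence within 5 SD of its mean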;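 also: negative B-score means less thallium flux so channel inhibition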
hERG rescue: hERG rescue from dofetilide block, primary screen, cell-based, CHO-hERG, FluxOR thallium flux, dofetilide IC70; Voltage-gated inwardly rectifying potassium channel KCNH2 (Homo sapiens), Q12809; dofetilide IC70 present; activation (rescue from dofetilide block), less the hit threshold, % at 10 µM; 0.51% of 310,000 active;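 active = activation above the mean of controls blocked by dofetilide plus 5 SD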;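 also: thallium influx through hERG after potassium depolarization seen as dye fluorescence rise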
KCNQ1 act: potentiators or activators of KCNQ1 channel, primary screen, cell-based, thallium flux, high-throughput; Potassium voltage-gated channel subfamily KQT member 1 (Homo sapiens), P51787; CHO-K1 KCNQ1, thallium flux FluxOR fluorescence; hits give high values; B-score at 10 µM; 0.35% of 310,000 active;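 active = fluorescence ratio B-score, a plate-corrected score, at least three library SD, with initial intensity B-score within 5 SD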
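Assay system: CHO-K1 cells stably expressing KCNQ1; Medium: assay buffer with matched DMSO; Also added: K+/Tl+ depolarizing stimulus; Dosing: single dose; Timing: dye 90 min, compound 20 min, room temperature; Measured by: kinetic FluxOR thallium fluorescence, 10-s 1-Hz baseline, 110-s post-stimulus read; Read-out: peak-minus-minimum fluorescence over initial fluorescence, negative-control normalized, B-scored.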
A number is an active result; n = inactive; x = no result shown. This is a sample that favours compounds with a hit; in the whole collection about 4% have one here.

SMILES	PHOSPHO1 block	KCNQ1 inh	KCNK3 block	KCNK9 block	hERG rescue	KCNQ1 act
c1cc2c(cc1Nc1nc(-c3ccc4c(c3)OCO4)cs1)OCCO2	n	n	n	n	n	n
CCCOc1ccc(CNC(=S)N/N=C/c2ccc([N+](=O)[O-])cc2)cc1	80.4	n	n	n	n	n
CN(C)c1ccc(C=NC(CO)C(O)c2ccc([N+](=O)[O-])cc2)cc1 (stereo unspecified)	n	n	n	n	n	n
CCOCCn1c(COc2ccc(C)cc2)nc2ccccc21	n	n	n	n	n	n
O=C(CN1C(=O)S/C(=C\c2ccccc2F)C1=O)NC1C=CS(=O)(=O)C1 (stereo unspecified)	n	n	n	n	n	n
COc1ccc(NC(=S)NCc2ccco2)cc1	n	n	n	n	n	n
Cc1nnc(SCC(=O)c2cc(C)n(-c3ccc4c(c3)OCO4)c2C)s1	92	n	n	n	n	n
Cc1ccc(NC(=O)CSCC(=O)Nc2cc(C(F)(F)F)ccc2N2CCOCC2)cc1	x	n	n	n	n	n
N=c1sccn1CC(=O)Nc1cc(S(=O)(=O)N2CCCC2)ccc1Cl	n	n	n	n	n	n
O=C(O)COn1c(-c2ccc(Cl)cc2)nc2ccc(Cl)cc21	n	n	n	n	n	n
CCC(=O)/C=C1\Sc2ccc(OC)cc2N1CC	n	n	n	n	n	n
CNc1nnc(SCC(=O)c2cc(C)n(C3CC3)c2C)s1	x	x	n	x	x	x
CC[n+]1c(/C=C2/C=C(C)CC(C)(C)C2)sc2ccc(OC)cc21	n	10	n	n	n	n
O=C(Nc1c(C(=O)N2CCOCC2)cnn1-c1ccccc1)c1ccco1	n	n	n	n	n	n
C=CCN1C(=S)CC(c2ccccc2)=Nc2ccccc21	n	n	n	n	n	n
COc1cc(NC(=O)Cn2cnc(S(=O)(=O)N3CCC(C)CC3)c2)cc(OC)c1OC	n	n	-9	n	n	n
O=C(COC(=O)C1CCCCC1)Nc1cccc(F)c1	x	x	n	x	x	x
CCOC(=O)Cn1c(COc2ccccc2OC)[n+](C)c2ccccc21	x	n	n	n	n	n
CCC1CCC2(CC1)NNC(=S)NN2	97	n	n	n	n	n
COc1cccc(CN2CCN(C(=O)c3cc(-c4ccncc4)nc4ccc(C)cc34)CC2)c1	n	n	n	n	n	n
O=C1CC(c2ccco2)Sc2nc3ccccc3n21 (stereo unspecified)	105.5	n	n	n	n	n
CSc1ccc(N=Nc2c(C)[nH]n(C)c2=O)cc1	n	n	n	n	n	n
O=C1CC(c2cccs2)Sc2nc3ccccc3n21 (stereo unspecified)	n	n	n	n	n	n
O=C(COc1ccc(Cl)cc1)NCCSCc1cccc(Cl)c1	n	6	n	n	n	n
Cc1cc(C)c(NC(=S)NC(=O)c2c(Cl)c(C)nn2C)c([N+](=O)[O-])c1	n	n	n	n	n	n
SMILES	PHOSPHO1 block	KCNQ1 inh	KCNK3 block	KCNK9 block	hERG rescue	KCNQ1 act
CCCCCn1ccc(=N)cc1	93	x	n	x	x	x
O=C(CN1CCOCC1)NNc1nc(-c2ccccc2)c2cc(Br)ccc2n1	n	7	n	n	n	n
CC1N(C)c2cc(NC(=O)c3cccs3)c(P(=O)(Nc3ccc([N+](=O)[O-])cc3)N3CCOCC3)cc2C1(C)C (stereo unspecified)	n	n	n	-7.2	n	n
O=C(Nc1cc(Cl)ccc1Oc1ccccc1)c1ccccc1F	n	6	n	n	n	n
CCOC(=O)N1CCC(Nc2c([N+](=O)[O-])cc(C(=O)O)cc2[N+](=O)[O-])CC1	n	n	n	n	n	n
O=C(O)c1ccc(COc2ccccc2Cl)cc1	n	n	n	n	n	n
CN(C(=O)c1cccc(NC(=O)Cc2ccc(NC(=O)C3CCN(S(=O)(=O)c4cccc([N+](=O)[O-])c4)CC3)cc2)c1)C1CC1	x	x	n	x	x	x
CCCC1CC(C)(C(=O)CSc2n[nH]c(-c3ccccc3)n2)OC1=O (stereo unspecified)	60	n	n	n	n	n
Cc1ccc(Cn2c(O)c(N=NC(=S)Nc3ccccc3F)c3cc(S(=O)(=O)N4CCOCC4)ccc32)cc1	n	n	n	n	5.7	n
Cc1ccc(C)c2[nH]c(=O)c(CN(Cc3ccco3)S(=O)(=O)c3ccc4c(c3)OCCO4)cc12	n	6	n	n	n	n
Cc1cccc(NC2CCCCC2NS(=O)(=O)c2ccccc2)c1 (stereo unspecified)	n	n	n	n	n	n
O=c1oc2c(CN3CCOCC3)c(O)ccc2c2c1CCC2	n	x	n	x	x	x
Cc1cccc(NC(=O)c2ccc(Cl)c(S(=O)(=O)N3CCc4ccccc43)c2)n1	x	x	-11	x	x	x
CC1=NN(c2ccccc2)C(=O)/C1=C\C=C1/N(C)c2ccccc2C1(C)C	n	n	n	n	n	n
CC(C)n1c(=S)[nH]c2scc(-c3cccs3)c2c1=O	n	n	n	n	42	85
COc1ccc(Nc2cc(C(=O)NCCCN3CCN(C)CC3)c3ccccc3n2)c(OC)c1	67	n	n	n	n	n
COc1cc(NC(=O)c2cc(S(=O)(=O)N3CCc4ccccc43)cn2C)cc(OC)c1OC	65	n	n	n	n	n
O=C(CN1CCCCCC1)Nc1ccc(Oc2ccccc2)cc1	n	n	n	n	18	19
C=CCn1c(=O)/c(=C/c2ccc(C)o2)s/c1=C(/C#N)C(=O)c1ccccc1	83.4	n	n	n	n	n
CCCc1[nH]nc2c1C(c1ccc(OC(=O)N3CCOCC3)cc1)C(C#N)=C(N)O2 (stereo unspecified)	63	n	n	n	n	n
COc1ccc(-c2cnc3n2CCCCC3)cc1	n	n	n	n	n	n
CCOC(=O)C(NC(=O)Nc1ccc(O)cc1)(c1ccccc1)C(F)(F)F (stereo unspecified)	n	n	n	n	n	n
CCN(C(=O)CSc1n[nH]c(-c2cc(Cl)ccc2OC)n1)C1CCS(=O)(=O)C1 (stereo unspecified)	x	x	n	x	x	x
CCSc1cc(N2CC(C)OC(C)C2)nc(-c2ccccc2Cl)n1 (stereo unspecified)	n	n	-9.1	n	n	n
C=CCN(CC=C)C(=O)C[n+]1ccc(C(N)=O)cc1	n	n	n	n	n	n
COC(CN1CCc2c(C)nc3c(C#N)cnn3c21)OC	n	n	n	n	6.3	n
COc1ccc(NC(=O)CN(c2ccc(OC)c(Cl)c2)S(=O)(=O)c2ccccc2)c(OC)c1	n	6	n	n	n	n
